ChEMBL document CHEMBL3414437, “Synthesis of CDDO-amino acid-nitric oxide donor trihybrids as potential antitumor agents against both drug-sensitive and drug-resistant colon cancer” (J Med Chem, 2015)
Active and inactive are the calls of the source. The calls are words filed in the database; no cut-off is given here.

Experiments:
[1] = Antiproliferative activity against human HCT8 cells assessed as inhibition of cell proliferation after 72 hrs by MTT assay; format: functional, cell-based; details: HCT-8, 72 h
Method in brief: (§1)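 Cells (1.0 × 10^4/well) grown overnight in DMEM with 10% FBS. Treated in triplicate with eight concentrations ([…]) of compound from DMSO stock, final DMSO <0.4%, for 72 h. MTT added for the last 4 h, formazan dissolved in DMSO, read at 570 nm. Inhibition = (Acontrol−Atreated)/Acontrol. IC50 given as mean ± SD of three independent experiments.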

[2] = Antiproliferative activity against 5-FU resistant human HCT8 cells assessed as inhibition of cell proliferation after 72 hrs by MTT assay; format: functional, cell-based; details: HCT-8, 72 h; method in brief: as §1
[3] = Antiproliferative activity against human HCT8 cells assessed as inhibition of cell proliferation at 1 uM after 72 hrs by MTT assay; format: functional; details: HCT-8, 72 h, read-out: GI
Method in brief: (§2)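 Cells grown in DMEM with 10% FBS and exposed to compound at 1 µM for 72 h. Proliferation measured by MTT at 570 nm and expressed as % inhibition versus untreated cells. Mean ± SD of three independent experiments.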

[4] = Antiproliferative activity against 5-FU resistant human HCT8 cells assessed as inhibition of cell proliferation at 1 uM after 72 hrs by MTT assay; format: functional; details: HCT-8, 72 h, read-out: GI; method in brief: as §2
[5] = Antiproliferative activity against human CCD-841-CoN cells assessed as inhibition of cell proliferation after 72 hrs by MTT assay; format: cell-based; method in brief: as §1
HCT-8 [6] = assay: Induction of nitric oxide release in human HCT8 cells at 100 uM incubated for 150 mins by Griess assay; format: functional, cell-based
Method in brief: (§3)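 Cells (1 × 10^6/well) treated in triplicate with compound at 100 µM for 150 min. Lysates mixed with Griess reagent for 10 min at 37 °C and read at 540 nm. Nitrite quantified from a sodium nitrite standard curve; 0.4% DMSO-treated cells served as background. Mean ± SD of three experiments.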

HCT-8 [7] = assay: Induction of nitric oxide release in 5-FU resistant human HCT8 cells at 100 uM incubated for 150 mins by Griess assay; format: functional, cell-based; method in brief: as §3
CCD-841CoN = assay: Induction of nitric oxide release in human CCD-841-CoN cells at 100 uM incubated for 150 mins by Griess assay; format: functional, cell-based; method in brief: as §3

Compound	IC50 [1] [nM]	IC50 [2] [nM]	inhibition of growth at 1 µM [3] [%]	inhibition of growth at 1 µM [4] [%]	IC50 [5] [nM]	Activity (HCT-8 [6])	Activity (HCT-8 [7])	Activity (CCD-841CoN)
O=c1[nH]cc(F)c(=O)[nH]1 [FLUOROURACIL]	910	36600	–	–	–	–	–	–
CC1(C)CC[C@]2(C(=O)N3CCC[C@H]3C(=O)OCC#CCOc3no[n+]([O-])c3S(=O)(=O)c3ccccc3)CC[C@]3(C)[C@H](C(=O)C=C4[C@@]5(C)C=C(C#N)C(=O)C(C)(C)[C@@H]5CC[C@]43C)[C@@H]2C1	441	343	> 90	> 90	1420	–	–	–
CC1(C)CC[C@]2(C(=O)NCCC(=O)OCC#CCOc3no[n+]([O-])c3S(=O)(=O)c3ccccc3)CC[C@]3(C)[C@H](C(=O)C=C4[C@@]5(C)C=C(C#N)C(=O)C(C)(C)[C@@H]5CC[C@]43C)[C@@H]2C1	379	462	> 90	> 90	1470	–	–	–
CC1(C)CC[C@]2(C(=O)NCC(=O)O)CC[C@]3(C)[C@H](C(=O)C=C4[C@@]5(C)C=C(C#N)C(=O)C(C)(C)[C@@H]5CC[C@]43C)[C@@H]2C1	3190	2260	–	–	–	inactive	inactive	–
O=S(=O)(c1ccccc1)c1c(OCC#CCO)no[n+]1[O-]	33500	36600	–	–	–	–	–	–
CC1(C)CC[C@]2(C(=O)NCC(=O)OCCCOc3no[n+]([O-])c3S(=O)(=O)c3ccccc3)CC[C@]3(C)[C@H](C(=O)C=C4[C@@]5(C)C=C(C#N)C(=O)C(C)(C)[C@@H]5CC[C@]43C)[C@@H]2C1	550	380	> 90	> 90	1720	–	–	–
CC1(C)CC[C@]2(C(=O)NCC(=O)OCCOCCOc3no[n+]([O-])c3S(=O)(=O)c3ccccc3)CC[C@]3(C)[C@H](C(=O)C=C4[C@@]5(C)C=C(C#N)C(=O)C(C)(C)[C@@H]5CC[C@]43C)[C@@H]2C1	872	562	> 90	> 90	3130	–	–	–
CC1(C)CC[C@]2(C(=O)NCC(=O)OCCCCCCOc3no[n+]([O-])c3S(=O)(=O)c3ccccc3)CC[C@]3(C)[C@H](C(=O)C=C4[C@@]5(C)C=C(C#N)C(=O)C(C)(C)[C@@H]5CC[C@]43C)[C@@H]2C1	356	339	> 90	> 90	1420	–	–	–
CC1(C)CC[C@]2(C(=O)N3CCC[C@H]3C(=O)OCCCOc3no[n+]([O-])c3S(=O)(=O)c3ccccc3)CC[C@]3(C)[C@H](C(=O)C=C4[C@@]5(C)C=C(C#N)C(=O)C(C)(C)[C@@H]5CC[C@]43C)[C@@H]2C1	–	–	–	–	–	inactive	inactive	inactive
CC1(C)CC[C@]2(C(=O)NCC(=O)OCCCCOc3no[n+]([O-])c3S(=O)(=O)c3ccccc3)CC[C@]3(C)[C@H](C(=O)C=C4[C@@]5(C)C=C(C#N)C(=O)C(C)(C)[C@@H]5CC[C@]43C)[C@@H]2C1	383	315	> 90	> 90	1120	–	–	–
CC1(C)CC[C@]2(C(=O)NCCCC(=O)OCC#CCOc3no[n+]([O-])c3S(=O)(=O)c3ccccc3)CC[C@]3(C)[C@H](C(=O)C=C4[C@@]5(C)C=C(C#N)C(=O)C(C)(C)[C@@H]5CC[C@]43C)[C@@H]2C1	504	381	> 90	> 90	1700	–	–	–
CC1(C)CC[C@]2(C(=O)N3CCC[C@H]3C(=O)OCCCCOc3no[n+]([O-])c3S(=O)(=O)c3ccccc3)CC[C@]3(C)[C@H](C(=O)C=C4[C@@]5(C)C=C(C#N)C(=O)C(C)(C)[C@@H]5CC[C@]43C)[C@@H]2C1	–	–	–	–	–	inactive	inactive	inactive
CC1(C)CC[C@]2(C(=O)N3CCC[C@H]3C(=O)OCCCCCCOc3no[n+]([O-])c3S(=O)(=O)c3ccccc3)CC[C@]3(C)[C@H](C(=O)C=C4[C@@]5(C)C=C(C#N)C(=O)C(C)(C)[C@@H]5CC[C@]43C)[C@@H]2C1	–	–	–	–	–	inactive	inactive	inactive
C[C@@H](NC(=O)[C@]12CCC(C)(C)C[C@H]1[C@H]1C(=O)C=C3[C@@]4(C)C=C(C#N)C(=O)C(C)(C)[C@@H]4CC[C@@]3(C)[C@]1(C)CC2)C(=O)OCC#CCOc1no[n+]([O-])c1S(=O)(=O)c1ccccc1	370	276	> 90	> 90	958	Active	Active	inactive
